This note sets out measurements from ChEMBL document CHEMBL1138950, “Benzimidazole derivatives bearing substituted biphenyls as hepatitis C virus NS5B RNA-dependent RNA polymerase inhibitors: structure-activity relationship studies and identification of a potent and highly selective inhibitor JTK-109” (J Med Chem, 2006).

Bounds are passed on as bounds.

One series deals with Huh-5-2. Briefly: Viability of Huh5-2 cells by MTT assay. Format: functional. The note with it: Homo sapiens.
Series [1] deals with Hepatitis C virus. Briefly: Inhibition of HCV subgenomic RNA replication in Huh5-2 cells after 48 hrs by replicon assay. Format: functional, organism-based, Hepacivirus hominis. The note with it: Huh-5-2, 48 h. The method, boiled down:
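Huh-5-2 cells (Huh-7-derived, genotype 1b subgenomic replicon with luciferase reporter) seeded at 5 × 10^3 per well in DMEM with 10% FBS, 37 °C, 5% CO2; compounds added next day, 48 h exposure; luciferase activity read. EC50 is the concentration reducing replication by 50%. Triplicate, mean of three experiments.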

Series [2] deals with RNA-directed RNA polymerase (Hepacivirus hominis, UniProt O39930). As to the kind of experiment: Inhibition of HCV 1b BK six His-tagged C-terminal truncated 544 amino acid NS5B RNA dependent RNA polymerase. The arrangement: species or system Hepatitis C virus subtype 1b. The method, boiled down: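 HCV genotype 1b (BK) NS5B lacking 47 C-terminal residues, His6-tagged, E. coli-expressed; 7 nM enzyme with 5 µg HCV 3′X RNA template-primer, 50 µM each ATP/GTP/CTP, 2 µM UTP plus [3H]-UTP; pH 7.5 Tris, 5 mM MgCl2. Compounds in DMSO (5% final). 60 min at 25 °C; TCA-precipitable radioactivity read. Triplicate, mean of three experiments.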

In series [3] the test system is Hepatitis C virus. Briefly: Inhibition of HCV subgenomic RNA replication in Huh5-2 cells at 10 uM after 48 hrs by replicon assay. Format: functional, Hepacivirus hominis. Particulars: Huh-5-2, 48 h.
Series [4] in a line: Plasma concentration in rat at 30 mg/kg, po after 2 hrs. The arrangement: dose 30 mg/kg, route oral. It is filed as ADME, organism-based. In a few lines: (§1)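 Rats dosed orally at 30 mg/kg; plasma sampled at 1 and 2 h; n = 2 or 3.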
Series [5] is described as follows: Therapeutic index, CC50 for viability of Huh5-2 cells/EC50 for inhibition of HCV subgenomic RNA replication. It is filed as cell-based, Huh-5-2. Particulars: human, read-out: Ratio CC50/EC50.
Series [6] is described as follows: Plasma concentration in rat at 30 mg/kg, po after 1 hr. It is filed as ADME, organism-based. Details: dose 30 mg/kg, route oral. In a few lines: as §1
Series [7] is described as follows: Distribution coefficient, log D at pH 7.2. It is filed as physicochemical. The note with it: octanol/water.
Series [8] in a line: Apparent permeability in Caco-2 cells. The note with it: human. Format: ADME, cell-based.

Chain of RNA-directed RNA polymerase (O39930 whole entry, the tested form may be a part): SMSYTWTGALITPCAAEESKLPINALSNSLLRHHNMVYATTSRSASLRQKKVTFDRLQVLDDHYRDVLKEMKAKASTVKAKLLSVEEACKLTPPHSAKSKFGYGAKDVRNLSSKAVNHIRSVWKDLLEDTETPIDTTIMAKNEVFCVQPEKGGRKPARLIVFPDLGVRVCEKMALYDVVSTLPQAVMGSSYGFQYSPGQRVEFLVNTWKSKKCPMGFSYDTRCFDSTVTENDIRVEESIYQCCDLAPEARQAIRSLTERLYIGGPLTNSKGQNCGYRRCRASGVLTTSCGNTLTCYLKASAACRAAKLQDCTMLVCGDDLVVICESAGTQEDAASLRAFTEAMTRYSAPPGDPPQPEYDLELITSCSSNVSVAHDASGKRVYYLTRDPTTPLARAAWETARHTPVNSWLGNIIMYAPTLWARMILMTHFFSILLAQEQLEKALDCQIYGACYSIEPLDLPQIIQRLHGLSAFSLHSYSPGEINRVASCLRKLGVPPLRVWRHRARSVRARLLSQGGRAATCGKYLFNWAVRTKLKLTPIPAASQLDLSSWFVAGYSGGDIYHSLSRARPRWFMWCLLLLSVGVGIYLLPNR

As to `Cc1nc(COc2ccc(-c3nc4cc(C(=O)O)ccc4n3C3CCCCC3)cc2)c(-c2ccc(Cl)cc2)o1`, the CC50 in the series on Huh-5-2 came to 39000 nM. The same molecule gave an EC50 with Hepatitis C virus [1] greater than 10000 nM. This molecule showed an IC50 in series [2] of 580 nM. The inhibition at 10 µM with Hepatitis C virus [3] was determined as 30%.
Regarding `CC(=O)Nc1ccc(-c2ccc(Cl)cc2)c(COc2ccc(-c3nc4cc(C(=O)O)ccc4n3C3CCCCC3)c(F)c2)c1`, the 50% cytotoxic concentration (CC50) in the series on Huh-5-2 came to 24000 nM. In the series with Hepatitis C virus [1], this molecule returned an EC50 of 460 nM. Also, the IC50 in series [2] amounted to 14 nM. Further, the concentration at 2 h in series [4] turned out to be 300 nM. Besides, the selectivity ratio in [5] came to 52. Also, the concentration at 1 h in series [6] came to 1000 nM.
`CCCNC(=O)c1ccc(-c2ccc(Cl)cc2)c(COc2ccc(-c3nc4cc(C(=O)O)ccc4n3C3CCCCC3)c(F)c2)c1`: the CC50 in the series on Huh-5-2 was determined as 24000 nM. The EC50 in the series with Hepatitis C virus [1] was determined as 380 nM. Besides, the IC50 in series [2] came to 21 nM. For the same molecule, the concentration at 2 h in series [4] was found to be 600 nM. The selectivity ratio in [5] stood at 63. Further, in series [6], the concentration at 1 h was 1300 nM.
Regarding `O=C(O)c1ccc(-c2ccc(Cl)cc2COc2ccc(-c3nc4cc(C(=O)O)ccc4n3C3CCCCC3)cc2)cc1`, the CC50 with Huh-5-2 was greater than 50000 nM. In the series with Hepatitis C virus [1], this molecule registered an EC50 greater than 10000 nM. This molecule registered an IC50 in [2] of 58 nM. Further, the logD in series [7] amounted to 3.26. Besides, the Papp in [8] was found to be 23.4 ×10⁻⁶ cm/s.
`CC(=O)N(C)c1ccc(-c2ccc(Cl)cc2)c(COc2ccc(-c3nc4cc(C(=O)O)ccc4n3C3CCCCC3)c(F)c2)c1` showed a 50% cytotoxic concentration (CC50) in the series with Huh-5-2 of 26000 nM. A half-maximal response with Hepatitis C virus [1] (EC50) required 150 nM. The same molecule had an IC50 in series [2] of 16 nM. In series [4], this molecule registered a concentration at 2 h of 1100 nM. In [5], the selectivity ratio stood at 173. The same molecule had a concentration at 1 h in [6] of 900 nM.
As for `CC(C)NC(=O)c1ccc(-c2ccc(Cl)cc2)c(COc2ccc(-c3nc4cc(C(=O)O)ccc4n3C3CCCCC3)c(F)c2)c1`, in the series with Huh-5-2, the CC50 worked out at 22000 nM. In addition, the EC50 in the series with Hepatitis C virus [1] turned out to be 200 nM. The half-inhibitory concentration (IC50) in [2] stood at 13 nM. In [4], this molecule registered a concentration at 2 h of 300 nM. For the same molecule, the selectivity ratio in series [5] was found to be 110. The same molecule had a concentration at 1 h in series [6] of 1100 nM.
For the molecule `CCN(C(C)=O)c1ccc(-c2ccc(Cl)cc2)c(COc2ccc(-c3nc4cc(C(=O)O)ccc4n3C3CCCCC3)c(F)c2)c1`, the CC50 in the series with Huh-5-2 worked out at 25000 nM. The midpoint of the response in the series with Hepatitis C virus [1], the EC50, lay at 140 nM. The molecule also yielded an IC50 in [2] of 19 nM. In [4], this molecule had a concentration at 2 h of 800 nM. Further, the selectivity ratio in [5] came out at 179. The molecule further returned a concentration at 1 h in series [6] of 1500 nM.
In turn, `CN(C)C(=O)c1ccc(-c2ccc(Cl)cc2)c(COc2ccc(-c3nc4cc(C(=O)O)ccc4n3C3CCCCC3)c(F)c2)c1` registered a CC50 with Huh-5-2 of 26000 nM. The same molecule came in with an EC50 with Hepatitis C virus [1] of 160 nM. Moreover, the IC50 in [2] came to 12 nM. Further, the concentration at 2 h in [4] is 1800 nM. In series [5], the selectivity ratio turned out to be 163. The molecule further showed a concentration at 1 h in series [6] of 1600 nM.
On to `CNC(=O)c1ccc(-c2ccc(Cl)cc2)c(COc2ccc(-c3nc4cc(C(=O)O)ccc4n3C3CCCCC3)c(F)c2)c1`, for which the half-maximal cytotoxic concentration (CC50) in the series on Huh-5-2 stood at 25000 nM. Besides, the EC50 in the series on Hepatitis C virus [1] amounted to 360 nM. The molecule also came in with a 50% inhibitory concentration (IC50) in series [2] of 12 nM. This molecule returned a concentration at 2 h in series [4] of 500 nM. Also, the selectivity ratio in series [5] worked out at 69. In series [6], the concentration at 1 h is 700 nM.
In the series with Huh-5-2, `O=C(O)c1ccc2c(c1)nc(-c1ccc(OCc3cc(C(=O)N4CCOCC4)ccc3-c3ccc(Cl)cc3)cc1F)n2C1CCCCC1` had a CC50 of 25000 nM. In the series with Hepatitis C virus [1], this molecule registered an EC50 of 280 nM. Also, the IC50 in [2] came to 14 nM. This molecule returned a concentration at 2 h in series [4] of 500 nM. Moreover, in [5], the selectivity ratio is 89. For the same molecule, the concentration at 1 h in [6] was 1100 nM.
`O=C(O)c1ccc2c(c1)nc(-c1ccc(OCc3cc(C(=O)N4CCCCC4)ccc3-c3ccc(Cl)cc3)cc1F)n2C1CCCCC1`: in the series on Huh-5-2, the CC50 came to 24000 nM. Besides, in the series with Hepatitis C virus [1], the EC50 is 270 nM. The midpoint of inhibition in series [2], the IC50, lay at 18 nM. This molecule yielded a concentration at 2 h in [4] of 700 nM. The selectivity ratio in [5] was 89. The molecule also came in with a concentration at 1 h in [6] of 2200 nM.
